Experiments:
[1] = test system: L1210; test: The concentration required for inhibiting the growth of the murine L1210 leukemia cells by 50%; format: functional, cell-based; details: Mus musculus
In short: (§1)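 MTT growth inhibition in murine lines grown in DMEM with 10% FBS, HEPES, glutamine, pen/strep at 37 °C, 5% CO2. Seeded 80 000 cells/well, continuous drug exposure (DMSO stock diluted in DMEM) for 72 h, quadruplicate wells per concentration. MTT added for 4 h, formazan dissolved in acid 2-propanol, read at 570 nm (reference 630 nm). IC50 extrapolated from averaged absorbance curves.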

[2] = The concentration required for inhibiting the growth of the murine B16-F0 melanoma cells by 50%; format: functional; details: Mus musculus, B16F0; in short: as §1
[3] = test system: K562; test: The concentration required for inhibiting the growth of the human K562 chronic myeloid leukemia cells by 50%; format: functional, cell-based
In short: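 Drug exposure was […] in the dark, then cells were washed and plated at 10⁴ cells/well, eight wells per sample, and incubated 4 days. MTT was added for 5 h, formazan dissolved in DMSO and read at 550 nm.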

| SMILES | IC50 [1] [nM] | IC50 [3] [nM] | IC50 [2] [nM] |
| --- | --- | --- | --- |
| COc1cc2cc(C(=O)Nc3cc(N)c4ccccc4c3CCOC(C)=O)[nH]c2c(OC)c1OC | 53000 | – | 54000 |
| COc1cc2cc(C(=O)Nc3cc(N)c4ccccc4c3CCO)[nH]c2c(OC)c1OC | 41000 | – | 60000 |
| COc1cc2cc(C(=O)NC3=C(CCCl)CCC(O)=C3)[nH]c2c(OC)c1OC | – | 1430 | – |
| COc1ccc(/C=C/C(=O)Nc2cc(N)c3ccccc3c2CCCl)nc1 | 550 | – | 750 |

The remaining compounds from weak to strong by IC50 [1], led by results:

| IC50 [1] [nM] | IC50 [3] [nM] | SMILES | IC50 [2] [nM] |
| --- | --- | --- | --- |
| 390 | – | COc1ccc2[nH]c(C(=O)Nc3cc(N)c4ccccc4c3CCCl)cc2c1 | 260 |
| 87 | – | Nc1cc(NC(=O)c2cc3cc(NC(=O)c4cc5ccccc5o4)ccc3[nH]2)c(CCCl)c2ccccc12 | 43 |
